According to paper PMC5741288 (Pain Reports, 2016):
Marks after values point to notes of the source that are not given here.

Test: Treatment-emergent adverse events, tolerability
Type: in vivo, healthy men
How it was run: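 Healthy men received single oral tablet doses (part 1: 1–225 mg; part 2: 10, 50 mg) or placebo under double-blind randomisation. Treatment-emergent adverse events were recorded along with clinical laboratory tests, ECG, oral temperature, vital signs and physical examinations, through follow-up.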

## CC(C)(O)c1ccccc1-c1ccc2[nH]c(/C=C/c3ccc(C(F)(F)F)cc3)nc2c1 [JNJ-39439335, trans-2-(2-{2-[2-(4-Trifluoromethyl-phenyl)-vinyl]-1H-benzimidazol-5-yl}-phenyl)-propan-2-ol]
Part 1, 30 mg (N = 5)
  TEAE Burning sensation: 0 n (%)
  TEAE Chills: 0 n (%)
  TEAE Dizziness: 1 (20) n (%)
  TEAE Dizziness postural: 0 n (%)
  TEAE Dysgeusia: 1 (20) n (%)
  TEAE Fatigue: 0 n (%)
  TEAE Feeling cold: 5 (100) n (%)
  TEAE Feeling hot: 4 (80) n (%)
  TEAE Headache: 0 n (%)
  TEAE Hematoma: 0 n (%)
  TEAE Hyperhidrosis: 0 n (%)
  TEAE Hypoesthesia: 0 n (%)
  TEAE Hypogeusia: 0 n (%)
  TEAE Nausea: 0 n (%)
  TEAE Orthostatic hypotension: 1 (20) n (%)
  TEAE Paresthesia: 0 n (%)
  TEAE Pruritus: 0 n (%)
  TEAE Pyrexia: 3 (60) n (%)
  TEAE Rhinitis: 0 n (%)
  TEAE Thermal burn: 1 (20) n (%)
  TEAE Thermohypoesthesia: 3 (60) n (%)
  Total no. participants with AEs: 5 (100) n (%)
Part 1, 60 mg (N = 6)
  TEAE Agusia: 0 n (%)
  TEAE Back pain: 0 n (%)
  TEAE Burning sensation: 0 n (%)
  TEAE Chills: 0 n (%)
  TEAE Dizziness: 0 n (%)
  TEAE Dizziness postural: 0 n (%)
  TEAE Dysgeusia: 1 (17) n (%)
  TEAE Fatigue: 0 n (%)
  TEAE Feeling cold: 4 (67) n (%)
  TEAE Feeling hot: 1 (17) n (%)
  TEAE Headache: 0 n (%)
  TEAE Hematoma: 0 n (%)
  TEAE Hyperhidrosis: 0 n (%)
  TEAE Hypoesthesia: 1 (17) n (%)
  TEAE Hypogeusia: 0 n (%)
  TEAE Nausea: 1 (17) n (%)
  TEAE Paresthesia: 0 n (%)
  TEAE Pruritus: 0 n (%)
  TEAE Pyrexia: 4 (67) n (%)
  TEAE Rhinitis: 0 n (%)
  TEAE Thermal burn: 0 n (%)
  TEAE Thermohypoesthesia: 1 (17) n (%)
  Total no. participants with AEs: 6 (100) n (%)
Part 1, 120 mg (N = 6)
  TEAE Agusia: 0 n (%)
  TEAE Back pain: 0 n (%)
  TEAE Burning sensation: 0 n (%)
  TEAE Chills: 1 (17) n (%)
  TEAE Dizziness: 1 (17) n (%)
  TEAE Dizziness postural: 1 (17) n (%)
  TEAE Dysgeusia: 0 n (%)
  TEAE Fatigue: 1 (17) n (%)
  TEAE Feeling cold: 1 (17) n (%)
  TEAE Feeling hot: 1 (17) n (%)
  TEAE Headache: 1 (17) n (%)
  TEAE Hematoma: 1 (17) n (%)
  TEAE Hyperhidrosis: 0 n (%)
  TEAE Hypoesthesia: 1 (17) n (%)
  TEAE Hypogeusia: 0 n (%)
  TEAE Nausea: 1 (17) n (%)
  TEAE Orthostatic hypotension: 0^a n (%)
  TEAE Paresthesia: 0 n (%)
  TEAE Pruritus: 1 (17) n (%)
  TEAE Pyrexia: 4 (67) n (%)
  TEAE Rhinitis: 0 n (%)
  TEAE Thermal burn: 0 n (%)
  TEAE Thermohypoesthesia: 4 (67) n (%)
  Total no. participants with AEs: 6 (100) n (%)
Part 1, 225 mg (N = 6)
  TEAE Agusia: 2 (33) n (%)
  TEAE Back pain: 0 n (%)
  TEAE Burning sensation: 5 (83) n (%)
  TEAE Chills: 1 (17) n (%)
  TEAE Dizziness: 1 (17) n (%)
  TEAE Dizziness postural: 0 n (%)
  TEAE Dysgeusia: 0 n (%)
  TEAE Fatigue: 0 n (%)
  TEAE Feeling cold: 2 (33) n (%)
  TEAE Feeling hot: 5 (83) n (%)
  TEAE Headache: 2 (33) n (%)
  TEAE Hematoma: 0 n (%)
  TEAE Hyperhidrosis: 1 (17) n (%)
  TEAE Hypoesthesia: 0 n (%)
  TEAE Hypogeusia: 0 n (%)
  TEAE Nausea: 0 n (%)
  TEAE Orthostatic hypotension: 1 (17) n (%)
  TEAE Paresthesia: 3 (50) n (%)
  TEAE Pruritus: 1 (17) n (%)
  TEAE Pyrexia: 3 (50) n (%)
  TEAE Rhinitis: 0 n (%)
  TEAE Thermal burn: 3 (50) n (%)
  TEAE Thermohypoesthesia: 5 (83) n (%)
  Total no. participants with AEs: 6 (100) n (%)
Part 1, 225-mg dose group
  Participants with burning feeling (not physical burn): 5 participants
Part 1, of 59 participants receiving JNJ-39439335
  Participants reporting at least 1 TEAE: 50 (85%) n (%)
Part 1, of the 89 participants who received JNJ-39439335 or placebo
  Participants with minor or first-degree burns: 4 participants
Part 1, participants receiving JNJ-39439335
  Thermohypoesthesia, participants: 23 (39%) n (%)
Part 2
  Thermohypoesthesia, participants: 70%
Part 2, 10 mg (N = 19)
  TEAE Disturbance in attention: 1 (5) n (%)
  TEAE Dizziness: 0 n (%)
  TEAE Dizziness postural: 0 n (%)
  TEAE Dysgeusia: 4 (21) n (%)
  TEAE Feeling cold: 9 (47) n (%)
  TEAE Feeling hot: 6 (32) n (%)
  TEAE Headache: 3 (16) n (%)
  TEAE Hyperhidrosis: 2 (11) n (%)
  TEAE Oropharyngeal pain: 1 (5) n (%)
  TEAE Paresthesia: 7 (37) n (%)
  TEAE Pyrexia: 8 (42) n (%)
  TEAE Thermal burn: 0 n (%)
  TEAE Thermohypoesthesia: 9 (47) n (%)
  Total no. participants with AEs: 17 (89) n (%)
Part 2, 50 mg (N = 20)
  TEAE Disturbance in attention: 2 (10) n (%)
  TEAE Dizziness: 2 (10) n (%)
  TEAE Dizziness postural: 1 (5) n (%)
  TEAE Dysgeusia: 5 (25) n (%)
  TEAE Feeling cold: 9 (45) n (%)
  TEAE Feeling hot: 8 (40) n (%)
  TEAE Headache: 3 (15) n (%)
  TEAE Hyperhidrosis: 2 (10) n (%)
  TEAE Oropharyngeal pain: 1 (5) n (%)
  TEAE Paresthesia: 9 (45) n (%)
  TEAE Pyrexia: 11 (55) n (%)
  TEAE Thermal burn: 2 (10) n (%)
  TEAE Thermohypoesthesia: 12 (60) n (%)
  Total no. participants with AEs: 19 (95) n (%)
Part 2, 50-mg dose
  Participants with minor burns of the mouth: 2 participants
Part 2, Total (N = 20)
  TEAE Disturbance in attention: 2 (10) n (%)
  TEAE Dizziness: 2 (10) n (%)
  TEAE Dizziness postural: 2 (10) n (%)
  TEAE Dysgeusia: 7 (35) n (%)
  TEAE Feeling cold: 13 (65) n (%)
  TEAE Feeling hot: 11 (55) n (%)
  TEAE Headache: 5 (25) n (%)
  TEAE Hyperhidrosis: 4 (20) n (%)
  TEAE Oropharyngeal pain: 2 (10) n (%)
  TEAE Paresthesia: 11 (55) n (%)
  TEAE Pyrexia: 12 (60) n (%)
  TEAE Thermal burn: 2 (10) n (%)
  TEAE Thermohypoesthesia: 14 (70) n (%)
  Total no. participants with AEs: 20 (100) n (%)
Parts 1 and 2
  Severe adverse events / withdrawals because of an adverse event: no severe adverse events reported
Single oral doses up to 225 mg
  Tolerability: well tolerated
